What was measured:
Escherichia coli [1] = assay: Activity of Escherichia coli beta-lactamase VIM-1 by spectrophotometry
Escherichia coli [2] = assay: Ratio of Kcat to Km for Escherichia coli beta-lactamase VIM-1 by spectrophotometry
[3] = system: CCN1CCN(C(=O)N[C@@H](C(=O)N[C@@H]2C(=O)N3[C@@H]2SC(C)(C)[C@@H]3C(=O)O)c2ccccc2)C(=O)C1=O; assay: (§1) Activity of Pseudomonas aeruginosa beta-lactamase VIM-2 by spectrophotometry; conditions: 81-11963
How it was run: (§2)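 Recombinant enzyme was expressed in E. coli BL21(DE3) from pET-26b and purified from the periplasm to >99%, with concentration taken from A280. Hydrolysis was followed spectrophotometrically at 25°C in 50 mM sodium cacodylate pH 7.0 with 100 μM ZnCl2 and 0.1 mg/ml BSA. Km and kcat came from initial velocity versus substrate concentration. Some Km values were taken as competitive Ki against nitrocefin reporter.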

[4] = system: CO/N=C(\C(=O)N[C@@H]1C(=O)N2C(C(=O)O)=C(COC(N)=O)CS[C@H]12)c1ccco1; assay: as §1; conditions: 81-11963; how it was run: as §2
[5] = system: CC1(C)S[C@@H]2[C@H](NC(=O)Cc3ccccc3)C(=O)N2[C@H]1C(=O)O; assay: as §1; conditions: 81-11963; how it was run: as §2
[6] = system: C[C@@H](O)[C@H]1C(=O)N2C(C(=O)O)=C(S[C@@H]3CN[C@H](C(=O)Nc4cccc(C(=O)O)c4)C3)[C@H](C)[C@H]12; assay: as §1; conditions: 81-11963; how it was run: as §2
[7] = system: C[C@@H](O)[C@H]1C(=O)N2C(C(=O)O)=C(S[C@@H]3CN[C@H](C(=O)N(C)C)C3)[C@H](C)[C@H]12; assay: as §1; conditions: 81-11963; how it was run: as §2
[8] = system: O=C(O)[C@H]1/C(=C/CO)O[C@@H]2CC(=O)N21; assay: as §1; conditions: 81-11963; how it was run: as §2
[9] = system: CC1(C)S[C@@H]2[C@H](NC(=O)C(C(=O)O)c3ccccc3)C(=O)N2[C@H]1C(=O)O; assay: as §1; conditions: 81-11963; how it was run: as §2
[10] = system: C[C@H]1[C@H](NC(=O)/C(=N\OC(C)(C)C(=O)O)c2csc(N)n2)C(=O)N1S(=O)(=O)O; assay: as §1; conditions: 81-11963; how it was run: as §2
[11] = system: C[C@]1(Cn2ccnn2)[C@H](C(=O)O)N2C(=O)C[C@H]2S1(=O)=O; assay: as §1; conditions: 81-11963; how it was run: as §2
[12] = system: CC(C)(O/N=C(\C(=O)N[C@@H]1C(=O)N2C(C(=O)[O-])=C(C[n+]3ccccc3)CS[C@H]12)c1csc(N)n1)C(=O)O; assay: as §1; conditions: 81-11963; how it was run: as §2
[13] = system: CO[C@@]1(NC(=O)Cc2cccs2)C(=O)N2C(C(=O)O)=C(COC(N)=O)CS[C@@H]21; assay: as §1; conditions: 81-11963; how it was run: as §2
[14] = system: CO/N=C(\C(=O)N[C@@H]1C(=O)N2C(C(=O)[O-])=C(C[N+]3(C)CCCC3)CS[C@H]12)c1csc(N)n1; assay: as §1; conditions: 81-11963; how it was run: as §2
[15] = system: CC1(C)S[C@@H]2[C@H](NC(=O)[C@H](NC(=O)N3CCNC3=O)c3ccccc3)C(=O)N2[C@H]1C(=O)O; assay: as §1; conditions: 81-11963; how it was run: as §2
[16] = system: CC1(C)S[C@@H]2[C@H](NC(=O)[C@H](N)c3ccccc3)C(=O)N2[C@H]1C(=O)O; assay: as §1; conditions: 81-11963; how it was run: as §2
[17] = system: O=C(Cc1cccs1)N[C@@H]1C(=O)N2C(C(=O)[O-])=C(C[n+]3ccccc3)CS[C@H]12; assay: as §1; conditions: 81-11963; how it was run: as §2
[18] = system: CC1(C)[C@H](C(=O)O)N2C(=O)C[C@H]2S1(=O)=O; assay: as §1; conditions: 81-11963; how it was run: as §2
[19] = system: O=C(Cc1cccs1)N[C@@H]1C(=O)N2C(C(=O)O)=C(/C=C/c3ccc([N+](=O)[O-])cc3[N+](=O)[O-])CS[C@H]12; assay: as §1; conditions: 81-11963; how it was run: as §2
[20] = system: CC(=O)OCC1=C(C(=O)O)N2C(=O)[C@@H](NC(=O)Cc3cccs3)[C@H]2SC1; assay: as §1; conditions: 81-11963; how it was run: as §2
[21] = system: Cc1onc(-c2ccccc2Cl)c1C(=O)N[C@@H]1C(=O)N2[C@@H]1SC(C)(C)[C@@H]2C(=O)O; assay: as §1; conditions: 81-11963; how it was run: as §2
[22] = system: CO/N=C(\C(=O)N[C@@H]1C(=O)N2C(C(=O)O)=C(COC(C)=O)CS[C@H]12)c1csc(N)n1; assay: as §1; conditions: 81-11963; how it was run: as §2
[23] = system: CO[C@@]1(NC(=O)C(C(=O)O)c2ccc(O)cc2)C(=O)N2C(C(=O)O)=C(CSc3nnnn3C)CO[C@@H]21; assay: as §1; conditions: 81-11963; how it was run: as §2
[24] = system: CCN1CCN(C(=O)N[C@@H](C(=O)N[C@@H]2C(=O)N3[C@@H]2SC(C)(C)[C@@H]3C(=O)O)c2ccccc2)C(=O)C1=O; assay: (§3) Ratio of Kcat to Km for Pseudomonas aeruginosa beta-lactamase VIM-2 by spectrophotometry; conditions: 81-11963; how it was run: as §2
[25] = system: CO/N=C(\C(=O)N[C@@H]1C(=O)N2C(C(=O)O)=C(COC(N)=O)CS[C@H]12)c1ccco1; assay: as §3; conditions: 81-11963; how it was run: as §2
[26] = system: CC1(C)S[C@@H]2[C@H](NC(=O)Cc3ccccc3)C(=O)N2[C@H]1C(=O)O; assay: as §3; conditions: 81-11963; how it was run: as §2
[27] = system: C[C@@H](O)[C@H]1C(=O)N2C(C(=O)O)=C(S[C@@H]3CN[C@H](C(=O)Nc4cccc(C(=O)O)c4)C3)[C@H](C)[C@H]12; assay: as §3; conditions: 81-11963; how it was run: as §2
[28] = system: C[C@@H](O)[C@H]1C(=O)N2C(C(=O)O)=C(S[C@@H]3CN[C@H](C(=O)N(C)C)C3)[C@H](C)[C@H]12; assay: as §3; conditions: 81-11963; how it was run: as §2
[29] = system: O=C(O)[C@H]1/C(=C/CO)O[C@@H]2CC(=O)N21; assay: as §3; conditions: 81-11963; how it was run: as §2
[30] = system: CC1(C)S[C@@H]2[C@H](NC(=O)C(C(=O)O)c3ccccc3)C(=O)N2[C@H]1C(=O)O; assay: as §3; conditions: 81-11963; how it was run: as §2
[31] = system: C[C@]1(Cn2ccnn2)[C@H](C(=O)O)N2C(=O)C[C@H]2S1(=O)=O; assay: as §3; conditions: 81-11963; how it was run: as §2
[32] = system: CC(C)(O/N=C(\C(=O)N[C@@H]1C(=O)N2C(C(=O)[O-])=C(C[n+]3ccccc3)CS[C@H]12)c1csc(N)n1)C(=O)O; assay: as §3; conditions: 81-11963; how it was run: as §2
[33] = system: CO[C@@]1(NC(=O)Cc2cccs2)C(=O)N2C(C(=O)O)=C(COC(N)=O)CS[C@@H]21; assay: as §3; conditions: 81-11963; how it was run: as §2
[34] = system: CO/N=C(\C(=O)N[C@@H]1C(=O)N2C(C(=O)[O-])=C(C[N+]3(C)CCCC3)CS[C@H]12)c1csc(N)n1; assay: as §3; conditions: 81-11963; how it was run: as §2
[35] = system: CC1(C)S[C@@H]2[C@H](NC(=O)[C@H](NC(=O)N3CCNC3=O)c3ccccc3)C(=O)N2[C@H]1C(=O)O; assay: as §3; conditions: 81-11963; how it was run: as §2
[36] = system: CC1(C)S[C@@H]2[C@H](NC(=O)[C@H](N)c3ccccc3)C(=O)N2[C@H]1C(=O)O; assay: as §3; conditions: 81-11963; how it was run: as §2
[37] = system: O=C(Cc1cccs1)N[C@@H]1C(=O)N2C(C(=O)[O-])=C(C[n+]3ccccc3)CS[C@H]12; assay: as §3; conditions: 81-11963; how it was run: as §2
[38] = system: CC1(C)[C@H](C(=O)O)N2C(=O)C[C@H]2S1(=O)=O; assay: as §3; conditions: 81-11963; how it was run: as §2
[39] = system: O=C(Cc1cccs1)N[C@@H]1C(=O)N2C(C(=O)O)=C(/C=C/c3ccc([N+](=O)[O-])cc3[N+](=O)[O-])CS[C@H]12; assay: as §3; conditions: 81-11963; how it was run: as §2
[40] = system: CC(=O)OCC1=C(C(=O)O)N2C(=O)[C@@H](NC(=O)Cc3cccs3)[C@H]2SC1; assay: as §3; conditions: 81-11963; how it was run: as §2
[41] = system: Cc1onc(-c2ccccc2Cl)c1C(=O)N[C@@H]1C(=O)N2[C@@H]1SC(C)(C)[C@@H]2C(=O)O; assay: as §3; conditions: 81-11963; how it was run: as §2
[42] = system: CO/N=C(\C(=O)N[C@@H]1C(=O)N2C(C(=O)O)=C(COC(C)=O)CS[C@H]12)c1csc(N)n1; assay: as §3; conditions: 81-11963; how it was run: as §2
[43] = system: CO[C@@]1(NC(=O)C(C(=O)O)c2ccc(O)cc2)C(=O)N2C(C(=O)O)=C(CSc3nnnn3C)CO[C@@H]21; assay: as §3; conditions: 81-11963; how it was run: as §2

CC1(C)S[C@@H]2[C@H](NC(=O)C(C(=O)O)c3ccccc3)C(=O)N2[C@H]1C(=O)O (stereo partly drawn)
Km (Escherichia coli [1]): 75 µM | kcat (Escherichia coli [1]): 170 s⁻¹ | kcat/Km (Escherichia coli [2]): 2.3e+06 M⁻¹ s⁻¹

CC1(C)S[C@@H]2[C@H](NC(=O)Cc3ccccc3)C(=O)N2[C@H]1C(=O)O
Km (Escherichia coli [1]): 840 µM | kcat/Km (Escherichia coli [2]): 36000 M⁻¹ s⁻¹

C[C@@H](O)[C@H]1C(=O)N2C(C(=O)O)=C(SCCNC=N)C[C@H]12
Km (Escherichia coli [1]): 1.5 µM | kcat (Escherichia coli [1]): 0.2 s⁻¹ | kcat/Km (Escherichia coli [2]): 130000 M⁻¹ s⁻¹

Beta-lactamase VIM-2 (Pseudomonas aeruginosa) (from UniProt Q9K2N0)
Km [3]: 125 µM | kcat [3]: 300 s⁻¹ | Km [4]: 20 µM | kcat [4]: 8 s⁻¹ | Km [5]: 70 µM | kcat [5]: 280 s⁻¹ | Km [6]: 9 µM | kcat [6]: 0.2 s⁻¹ | Km [7]: 2 µM | kcat [7]: 5 s⁻¹ | Km [8]: > 5000 µM | kcat [8]: 5.4 s⁻¹ | Km [9]: 205 µM | kcat [9]: 185 s⁻¹ | Km [10]: > 1000 µM | kcat [10]: < 0.01 s⁻¹ | Km [11]: 875 µM | kcat [11]: 28 s⁻¹ | Km [12]: 72 µM | kcat [12]: 3.6 s⁻¹ | Km [13]: 13 µM | kcat [13]: 15 s⁻¹ | Km [14]: > 400 µM | kcat [14]: > 40 s⁻¹ | Km [15]: 200 µM | kcat [15]: 200 s⁻¹ | Km [16]: 90 µM | kcat [16]: 125 s⁻¹ | Km [17]: 50 µM | kcat [17]: 140 s⁻¹ | Km [18]: 320 µM | kcat [18]: 23 s⁻¹ | Km [19]: 18 µM | kcat [19]: 770 s⁻¹ | Km [20]: 11 µM | kcat [20]: 130 s⁻¹ | Km [21]: 250 µM | kcat [21]: 350 s⁻¹ | Km [22]: 12 µM | kcat [22]: 70 s⁻¹ | Km [23]: 55 µM | kcat [23]: 90 s⁻¹ | kcat/Km [24]: 2.4e+06 M⁻¹ s⁻¹ | kcat/Km [25]: 400000 M⁻¹ s⁻¹ | kcat/Km [26]: 4e+06 M⁻¹ s⁻¹ | kcat/Km [27]: 22000 M⁻¹ s⁻¹ | kcat/Km [28]: 2.5e+06 M⁻¹ s⁻¹ | kcat/Km [29]: 1100 M⁻¹ s⁻¹ | kcat/Km [30]: 900000 M⁻¹ s⁻¹ | kcat/Km [31]: 32000 M⁻¹ s⁻¹ | kcat/Km [32]: 50000 M⁻¹ s⁻¹ | kcat/Km [33]: 1.2e+06 M⁻¹ s⁻¹ | kcat/Km [34]: 100000 M⁻¹ s⁻¹ | kcat/Km [35]: 1e+06 M⁻¹ s⁻¹ | kcat/Km [36]: 1.4e+06 M⁻¹ s⁻¹ | kcat/Km [37]: 2.8e+06 M⁻¹ s⁻¹ | kcat/Km [38]: 72000 M⁻¹ s⁻¹ | kcat/Km [39]: 4.28e+07 M⁻¹ s⁻¹ | kcat/Km [40]: 1.2e+07 M⁻¹ s⁻¹ | kcat/Km [41]: 1.4e+06 M⁻¹ s⁻¹ | kcat/Km [42]: 5.8e+06 M⁻¹ s⁻¹ | kcat/Km [43]: 1.6e+06 M⁻¹ s⁻¹

CO[C@@]1(NC(=O)C(C(=O)O)c2ccc(O)cc2)C(=O)N2C(C(=O)O)=C(CSc3nnnn3C)CO[C@@H]21 (stereo partly drawn)
Km (Escherichia coli [1]): 450 µM | kcat (Escherichia coli [1]): 43 s⁻¹ | kcat/Km (Escherichia coli [2]): 96000 M⁻¹ s⁻¹

From ChEMBL document CHEMBL1275486, “Kinetic characterization of VIM-7, a divergent member of the VIM metallo-beta-lactamase family” (Antimicrob Agents Chemother, 2008)
